Assay outcomes as filed in PubChem BioAssay.
An excerpt weighted towards active compounds, which were near 2.2% of everything screened.
C2C12 statin: suppressors of simvastatin-induced myotoxicity in C2C12 myotubes. AID 602340. rescue of ATP level, % at 7.49 µM. actives 0.78% (n = 330,000). ATP luminescence, 48 h; scaled: DMSO 0, geranylgeraniol control 100;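 active = mean ATP rescue above about 67%, or every replicate alone reaching that limit, limit read from the data, passing the limit was not always enough; inconclusive = no clear call, values can overlap the other calls; inactive = mean under the limit and some replicate under it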;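 also: myotubes were challenged with 10 µM simvastatin during compound exposure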
E-selectin induc: induces E-selectin expression in human endothelial cells; P16581; activation, % at 7.58 µM; actives 0.37% (n = 260,000); HUVEC E-selectin immunofluorescence imaging; normalized: neutral wells 0, TNF-alpha wells 100;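 active = mean E-selectin-positive cell signal at least 10% of the positive control, reached in at least 60% of replicates, without over 20% cell loss; inconclusive = no rule given, readout overlaps actives, possibly toxicity-flagged; inactive = the rest, including those meeting only one limit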
Target sequence (P16581 whole entry, looked up): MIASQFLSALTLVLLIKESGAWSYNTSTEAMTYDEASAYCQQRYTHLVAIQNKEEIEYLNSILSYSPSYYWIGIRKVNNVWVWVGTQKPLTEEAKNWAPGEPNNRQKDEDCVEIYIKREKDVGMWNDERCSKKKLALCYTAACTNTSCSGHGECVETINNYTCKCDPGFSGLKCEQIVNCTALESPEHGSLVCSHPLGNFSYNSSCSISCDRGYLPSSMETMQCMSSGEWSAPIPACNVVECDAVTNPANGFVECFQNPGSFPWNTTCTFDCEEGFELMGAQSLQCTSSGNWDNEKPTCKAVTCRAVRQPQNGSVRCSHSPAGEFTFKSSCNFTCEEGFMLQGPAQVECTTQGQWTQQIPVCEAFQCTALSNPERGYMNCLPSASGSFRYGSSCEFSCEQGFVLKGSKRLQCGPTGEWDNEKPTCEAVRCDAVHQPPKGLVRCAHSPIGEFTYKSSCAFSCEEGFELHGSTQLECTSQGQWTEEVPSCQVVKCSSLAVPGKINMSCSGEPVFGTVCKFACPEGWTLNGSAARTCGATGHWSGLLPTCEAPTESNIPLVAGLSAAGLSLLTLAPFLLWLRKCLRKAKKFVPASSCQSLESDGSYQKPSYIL
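Test system – human umbilical vein endothelial cells (HUVEC), E-selectin induction · Input – 3,000 HUVEC seeded per well · Buffer or medium – EGM-2, gelatin · Compound dosing – single-point compound dose · Detection – immunofluorescence imaging · Measure – percent E-selectin-positive cells · Controls – TNF-alpha high, DMSO low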
DENV2 CPE rescue: inhibitors of DENV2 cytopathic effect; DENV2-infected cells, cytopathic effect rescue, plate reader; CPE inhibition, % at 9.99 µM; actives 1.7% (n = 350,000); in the data active = CPE inhibition above about 20%, passing the limit was not always enough; inconclusive = no clear call, values can overlap the other calls; tested in BHK-21 cells;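 also: 0% = median of neutral control wells and 100% = median of positive control wells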
* = called active by the depositor; ? = inconclusive; . = not tested or not shown; ! = repeats disagree.

SMILES	C2C12 statin	E-selectin induc	DENV2 CPE rescue
NC[C@H](Cc1ccccc1)NCCCCC1CCCCC1	6	0	35*
O=[N+]([O-])c1cc(Cl)ccc1Sc1cccc2cccnc12	-4	.	-2
CCC(=O)N1CC2(C1)[C@@H](c1ccccc1)[C@@H](CO)N2CC1CCOCC1	.	0	-5
O=C(Nc1ccccc1)N1C[C@@H]2[C@H](c3ccccc31)[C@@H](CO)N2Cc1ccccc1Cl	-12	1	37*
CC(C)(C)c1cc[n+](-c2nc([O-])sc2C=O)cc1	.	.	-7
O=C(Cc1ccccn1)N[C@@H]1CC[C@H](CCn2cc(-c3cccnc3)nn2)O[C@H]1CO	0	0	0
C[C@H]1CN([C@@H](C)CO)C(=O)c2cc(-c3ccncc3)cnc2O[C@@H]1CN(C)S(=O)(=O)c1ccccc1	32	0	?
C[C@@H]1CN([C@@H](C)CO)C(=O)Cc2cc(NS(=O)(=O)c3ccc(Cl)cc3)ccc2O[C@H]1CN(C)S(=O)(=O)c1ccc(F)cc1	-14	0	-6
C[C@H]1CN([C@@H](C)CO)C(=O)c2cccc(NC(=O)c3nc4ccccc4s3)c2O[C@@H]1CN(C)Cc1ccc(Cl)c(Cl)c1	.	-7	-11
CO[C@H]1CN(C)C(=O)c2cc(NC(=O)C3CCC3)ccc2OC[C@H](C)N(Cc2ccccn2)C[C@@H]1C	4	0	-3
O=c1oc2ccc(Br)cc2cc1-c1nc2ccccc2o1	52	.	-3
O=C(CN1CCOCC1)N1CCCCN2[C@H](CO)[C@@H](c3ccc(C#Cc4ccccc4)cc3)[C@@H]2C1	.	0	14
Cc1ccc(-c2cnc3c(c2)C(=O)N([C@H](C)CO)C[C@@H](C)[C@@H](CN(C)CC2CCCC2)O3)cc1	3	0	-3
CCCNC(=O)C[C@@H]1CC[C@@H]2[C@@H](COc3ccc(NC(=O)CCC)cc3C(=O)N2C)O1	-18	0	4
C[C@@H]1CCCCO[C@@H](CN(C)S(C)(=O)=O)[C@H](C)CN([C@@H](C)CO)C(=O)c2cc(NC(=O)Nc3ccc(C(F)(F)F)cc3)ccc2O1	.	0	57*
O=C(C1CC1)N1CC[C@@H]2[C@H](CO)Nc3ccc(C#Cc4ccccc4F)cc3[C@@H]21	-11	3	1
COc1ccc(S(=O)(=O)Nc2ccc3c(c2)C(=O)N([C@H](C)CO)C[C@@H](C)[C@H](CN(C)C(=O)Nc2ccc(C(F)(F)F)cc2)O3)cc1	.	8	2
CCCN1C[C@@H](C)[C@@H](OC)CN(C)C(=O)c2ccc(NC(=O)CC)cc2OC[C@@H]1C	-36	0	.
CN1CCCC1CCNc1ccc2sc3ccccc3c(=O)c2c1 (centres undefined)	16	2	27*
O=C(Cc1ccccn1)N[C@H]1CC[C@H](CCn2cc(-c3cccnc3)nn2)O[C@@H]1CO	-1	1	58*
C#CCNC(=O)C1=C[C@@H](C(C)(C)C)C[C@@H](OCCCCO)O1	.	.	-3
CCSC1=N/C(=C\c2ccc3c(c2)OCO3)C(=O)S1	97*	.	.
C[C@H](CO)N1C[C@H](C)[C@H](CN(C)CC2CCCCC2)Oc2c(NC(=O)Nc3cccc4ccccc34)cccc2C1=O	8	0	-11
N#C[C@H]1[C@@H](c2ccc(C#Cc3ccc(F)cc3)cc2)[C@H](CO)N1C(=O)C1CCCC1	10	-1	-4
Cc1cc(C)nc(NC(=O)c2ccc([N+](=O)[O-])o2)n1	0	.	93*
SMILES	C2C12 statin	E-selectin induc	DENV2 CPE rescue
COc1ccc2c3c([nH]c2c1)[C@@H](CO)N(Cc1ccccn1)CC31CN(Cc2cccc(F)c2)C1	.	0	16
CCC(C)NS(=O)(=O)c1ccc(NC(C)=O)cc1 (centres undefined)	-5	.	.
CO[C@@H]1CN(C)C(=O)c2cc(NC(=O)c3ccc(F)cc3)ccc2OC[C@@H](C)N(C(=O)CC2CC2)C[C@@H]1C	14	0	.
Cc1ccc(/C(O)=C2\C(=O)C(=O)N(C)C2c2ccccc2)cc1 (centres undefined)	27	0	39*
C[C@H]1CN([C@@H](C)CO)C(=O)c2cccc(NC(=O)NC3CCCCC3)c2O[C@@H]1CN(C)C(=O)Nc1cccc2ccccc12	0	1	0
CC(C)C[C@@H](CN=[N+]=[N-])N1CCN(C)CCC1=O	3	0	-13
O=c1c2ccccc2ncn1Cc1nc2ccccc2s1	114*	.	.
O=C(Nc1ccccc1F)N[C@H]1CC[C@H](CCNS(=O)(=O)c2ccc(F)cc2)O[C@@H]1CO	4	0	-4
CCCC#Cc1cnc2c(c1)C(=O)N([C@H](C)CO)C[C@@H](C)[C@H](CN(C)C(=O)Cc1ccncc1)O2	8	0	-13
C[C@@H]1CN([C@@H](C)CO)C(=O)Cc2cc(NS(=O)(=O)c3ccccc3)ccc2O[C@H]1CN(C)C(=O)Nc1ccc(F)cc1	10	0	36*
O=C(C[C@@H]1CC[C@@H]2[C@H](COC[C@@H](O)CN2Cc2cccc(Cl)c2)O1)NCC1CCCCC1	21	0	2
CCCC(=O)Nc1ccc2c(c1)C(=O)N(C)[C@H]1CC[C@H](CC(=O)NCc3ccccc3F)O[C@H]1CO2	17	0	1
O=C1CC(N2CCSCC2)C(=O)N1c1cccc(Br)c1 (centres undefined)	-3	43*	0
Cc1cccc(NS(=O)(=O)c2csc(C(N)=O)c2)c1	13	0	7
C/C=C/c1ccc(OCCCNC2CCCC2)c(OC)c1	-32	.	.
C[C@@H]1CCCCO[C@@H](CN(C)Cc2ccc3c(c2)OCO3)[C@H](C)CN([C@H](C)CO)C(=O)c2cc(NS(=O)(=O)c3cccs3)ccc2O1	.	0	38*
